Compound activity from PubChem BioAssay.
PAD4 inh: PAD4 (human) enzyme inhibition | Q9UM07 | recombinant PAD4, RCA probe fluorescence polarization | inhibition, % at 6.36 µM | actives 0.41% (n = 330,000) | AID 485272;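 active = percent inhibition above a cutoff equal to the mean of all tested compounds plus 3 SD, cut at about 15% in these data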;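 also: 0% = PAD4 with RCA probe and DMSO and 100% = probe without PAD4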
PRMT1 inh: blocks human protein arginine methyltransferase 1 | actives 1.3% (n = 370,000) | Q99873 | recombinant PRMT1, activity-based probe fluorescence polarization | AID 652257 | inhibition, % at 2.79 µM;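 active = inhibition above about 21% made by adding two undisclosed values, limit read from the data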
Target sequence (Q99873 whole entry, looked up): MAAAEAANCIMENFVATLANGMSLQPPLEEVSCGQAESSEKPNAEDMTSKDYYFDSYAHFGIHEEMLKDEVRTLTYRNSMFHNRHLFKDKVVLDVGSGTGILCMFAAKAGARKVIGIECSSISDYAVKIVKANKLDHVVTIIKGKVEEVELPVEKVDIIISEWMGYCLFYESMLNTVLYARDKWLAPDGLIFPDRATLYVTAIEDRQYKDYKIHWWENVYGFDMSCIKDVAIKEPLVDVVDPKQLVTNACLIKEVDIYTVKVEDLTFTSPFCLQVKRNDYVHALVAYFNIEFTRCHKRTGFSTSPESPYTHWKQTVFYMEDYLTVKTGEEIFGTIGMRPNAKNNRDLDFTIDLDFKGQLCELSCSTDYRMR
GSTO1 inh: GSTO1 inhibition, counter-screen for RBBP9 inhibitors; AID 1974; actives 1.1% (n = 300,000); inhibition, % at 5.96 µM; recombinant GSTO1, activity-based probe fluorescence polarization;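 active = inhibition above the campaign mean inhibition plus 3 SD, cut at about 35% in these data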;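 also: 0% = GSTO1-1 with DMSO and 100% = wells lacking GSTO1-1 enzyme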
Target sequence (P78417 whole entry, looked up): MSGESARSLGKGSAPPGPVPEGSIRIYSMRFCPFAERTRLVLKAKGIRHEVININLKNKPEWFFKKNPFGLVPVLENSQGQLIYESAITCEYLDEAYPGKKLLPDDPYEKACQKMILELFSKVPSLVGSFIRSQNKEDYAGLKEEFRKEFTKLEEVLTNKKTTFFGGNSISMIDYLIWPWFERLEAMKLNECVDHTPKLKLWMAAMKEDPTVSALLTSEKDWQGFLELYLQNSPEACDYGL
TDP2 absorb: TDP2 (human) inhibition, absorbance primary screen. recombinant TDP2, T5PNP hydrolysis, p-nitrophenol absorbance 415 nm. inhibition, % at 12.8 µM. actives 0.34% (n = 370,000);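 active = inhibition above the mean of all tested compounds plus 3 SD, set per campaign, cut at about 25% in these data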;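 also: 0% = DMSO with enzyme and 100% = buffer with substrate but no TDP2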
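Evaluation: % inhibition relative to enzyme-containing and enzyme-free wells. Material: recombinant human TDP2. Benchmarks: enzyme-free and DMSO wells. Timing: enzyme reaction with compound for 2 h at 37 °C. Compound dosing: 12.8 µM only. Measured by: p-Nitrophenol epi absorbance. Reagent: T5PNP substrate at 5 mM, a TopII-DNA adduct mimic. Replication: single well per compound.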
E coli Lon inh: E. coli protease La inhibition; purified E. coli Lon protease, fluorescence polarization; inhibition, % at 7.94 µM; actives 0.42% (n = 360,000); AID 602123; in the data active = inhibition above about 13%, passing the limit was not always enough;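 also: 0% = enzyme with probe and DMSO and 100% = no enzyme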
TDP2 inh conf: human TDP2 inhibition, confirmation | recombinant human TDP2, absorbance read-out | actives 22% (n = 1,100) | shares compounds with TDP2 absorb | AID 743263 | inhibition, % at 12.8 µM; in the data active = inhibition above about 25%;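 also: 0% = vehicle with enzyme and 100% = no enzyme buffer only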
* = called active by the depositor; · = not tested or not shown. The list is not random: actives were taken first. Their share in the collection is about 2.5%.

SMILES	PAD4 inh	PRMT1 inh	GSTO1 inh	TDP2 absorb	E coli Lon inh	TDP2 inh conf
CC1=NN(c2ccccc2)C(=O)C1N=Nc1ccccc1 (centres undefined)	-2.2	3.8	1.2	-6.4	-0.9	·
Cc1ccc(NC(=O)Cc2nnc(SCC(=O)Nc3nncs3)n2C)c(C)c1	-1.2	0.1	-6.8	29.2*	-6.9	2.4
COc1ccc(N2C(=O)CC(NCC#N)C2=O)cc1 (centres undefined)	-0.4	11.5	2.0	-3.5	4.5	·
COc1cc(NCc2ccccc2O)c2ncccc2c1	·	17.9	·	-2.1	-4.3	·
CCc1ccc(CN(C)Cc2nc(-c3cccc(Cl)c3)no2)nc1	1.7	-1.0	5.4	27.6*	-6.0	4.0
C=CCSc1nnc(COc2ccc(=O)n(-c3ccccc3)n2)n1CC	-1.6	-4.5	5.8	24.6*	4.7	5.8
COc1ccc(CC(=O)OC(C)C(=O)NCc2ccc3c(c2)OCO3)cc1OC (centres undefined)	-5.6	0.4	-6.3	44.4*	-1.9	3.0
O=C(CC1Sc2ncnn2C1=O)Nc1ccc(Cl)cc1 (centres undefined)	-1.1	8.9	5.2	3.8	·	·
CCOc1ccc(-n2c(SCC(=O)c3ccccc3Cl)nnc2-c2ccncc2)cc1	·	-4.2	·	-4.2	·	·
CCCN(CCC)S(=O)(=O)c1ccc(N2CCCC2=O)c([N+](=O)[O-])c1	5.6	-2.8	-1.6	6.8	5.9	·
O=C(CSC1=NC2(CCCCCC2)N=C1c1ccccc1)Nc1ccc2c(c1)OCCO2	2.6	1.8	8.4	-1.7	9.4	·
Cc1nnc(N2C(=O)C(=O)/C(=C(/O)c3ccc4c(c3)CC(C)O4)C2c2ccccc2F)s1 (centres undefined)	-1.8	5.9	-4.3	36.5*	-3.6	-5.2
CCCCNC(=O)NS(=O)(=O)c1ccc(NC(=O)CSc2nnc(-c3cccs3)n2-c2ccc(OC)cc2)cc1	·	1.1	·	2.0	·	·
CN1CCc2c(sc3c2C(=O)NC(c2cn(Cc4ccccc4)c4ccccc24)N3)C1 (centres undefined)	-5.0	-1.1	-12.0	8.5	-113.0	·
CCCCC(=O)Nc1nnc(SCC(=O)NC2CC2)s1	4.1	-0.7	1.4	39.1*	5.2	2.8
Cc1[nH]c2ccccc2c1C(=O)CN1C(=O)C(=O)N(C2CCCC2)C1=O	-2.3	0.0	1.8	26.5*	4.1	4.0
CC(C)C(=O)Nc1nnc(SCC(=O)NC2CCCC2)s1	1.3	0.2	3.6	33.1*	-6.8	-2.8
O=C(CNCCN1CCOCC1)Nc1ccccc1Sc1ccccc1	-1.9	0.2	9.7	27.8*	-6.1	13.8
COc1cc(N)c2ncccc2c1SC	·	4.3	·	44.7*	-24.3	3.0
COC(=O)c1cc2c(c3c4cc(F)ccc4n(S(=O)(=O)c4cccc(C)c4)c13)C(=O)N(Cc1ccccc1OC)C2	·	-3.4	·	-12.7	·	·
CCOC(=O)N1CCN(C2=C(NS(=O)(=O)c3ccc(NC(C)=O)cc3)C(=O)c3ccccc3C2=O)CC1	-17.7	2.2	25.0	28.2*	3.9	23.7
O=C(Nc1ccccc1)Nc1c(F)cccc1F	2.5	2.5	5.5	2.9	-7.7	·
O=C(NCCc1c[nH]c2ccccc12)OCc1cn(-c2ccc(F)cc2)nn1	·	3.5	·	-6.5	·	·
CC(C)[C@H]1Cn2nnc(-c3ccccc3)c2Cn2c3ccccc3c(=O)n21	·	-2.2	·	-7.3	·	·
CCC(Oc1ccccc1)C(=O)Nc1ccc(C)c(S(=O)(=O)N2CCOCC2)c1 (centres undefined)	2.1	1.9	-2.1	28.9*	0.2	4.8
SMILES	PAD4 inh	PRMT1 inh	GSTO1 inh	TDP2 absorb	E coli Lon inh	TDP2 inh conf
N/C(=N\N=Cc1ccc2c(c1)OCO2)NN=Cc1ccc2c(c1)OCO2	·	3.1	·	44.0*	-11.4	-6.8
COc1cc(NC2CCCCC2O)c2nc(-c3ccc(Cl)cc3)ccc2c1 (centres undefined)	10.8	0.7	52.3*	32.7*	-4.5	-2.1
CS(=O)(=O)c1nc(S(=O)(=O)c2ccc(Cl)cc2)c(NCCCN2CCOCC2)s1	1.9	-0.8	4.9	26.8*	-1.2	1.3
CC(=O)N(/N=C1\Sc2ccccc2C1=O)c1cccc(C)c1	-3.0	8.2	28.1	68.9*	-6.1	52.9*
CCOC(=O)C1=C[C@@H](C2CCCCC2)N(S(=O)(=O)c2ccc([N+](=O)[O-])cc2)[C@H]1c1ccccc1	·	3.5	·	-1.5	-10.2	·
COc1ccccc1OCCn1cc(/C=C(\C#N)C(=O)NCc2ccco2)c2ccccc21	1.0	-5.3	-3.4	103.0*	1.3	-0.1
OC(COC(c1ccccc1)c1ccccc1)CN1CCCCC1 (centres undefined)	3.2	-3.6	3.3	1.2	-6.1	·
Nc1ccn(C2OC(CCl)C(O)C2O)c(=O)n1 (centres undefined)	·	-1.1	·	-3.7	-6.1	·
O=C(O)CCn1c2ccccc2c2nc3ccccc3nc21	-5.0	3.6	-6.3	0.1	-5.7	·
CN(C(=O)c1cccs1)c1ccccc1C(=O)O	-3.5	1.7	-5.2	42.2*	-5.1	5.2
CCN(CC(=O)NCc1ccc(F)cc1)CC(=O)Nc1cc(S(=O)(=O)N(C)C)ccc1C	5.2	-7.7	·	-7.4	-3.4	·
Cc1cc(C)c(C(N)=O)c(Nc2cccc3ccccc23)n1	2.3	-0.2	0.3	24.7*	4.7	8.5
CC1(C)CC2CN(Cc3ccccc3)S(=O)(=O)N2C1 (centres undefined)	·	1.8	·	-6.4	·	·
Cc1cc(NC(=O)COc2cc(F)cc(F)c2)n(-c2ccccc2)n1	·	1.2	·	-2.9	·	·
Cc1cc(C)n2nc(C)c(Br)c2n1	-3.1	-0.6	-0.9	14.6	2.2	·
Brc1ccccc1OCCN1CCOCC1	-1.1	0.8	1.1	25.6*	-4.9	3.5
CCCc1nnc(NC(=O)CSc2nc3ccccc3[nH]2)s1	-1.6	-1.4	12.3	9.8	3.5	·
CC(NCc1ccco1)C(=O)N1CCOCC1 (centres undefined)	·	1.5	·	9.1	·	·
COc1cccc(-n2c(=O)c3ccccc3n3c(=S)[nH]nc23)c1	5.6	-1.0	3.9	68.9*	-2.0	3.5
S=C(Nc1ccc2nsnc2c1)N1CCCCC1	-10.2	3.4	27.6	75.9*	16.7	54.4*
COc1cccc(C=NNc2nnc(NN=Cc3cccc(OC)c3OC)c3ccccc23)c1OC	·	-1.8	·	8.7	-14.1	·
Cc1[nH][nH]c(=O)c1C(c1cc(Br)ccc1O)c1c(C)[nH][nH]c1=O	-4.4	-4.9	25.9	29.9*	-2.8	16.4
CCC(=O)NC(c1cccs1)c1cc([N+](=O)[O-])c2cccnc2c1OC (centres undefined)	·	14.1	·	69.8*	0.1	18.5
O=C1Nc2cc(C(F)(F)F)ccc2N2CCCCC12 (centres undefined)	2.8	-5.8	15.9	-4.8	-9.0	·
CCOC(=O)C1(CCOC)CCN(C(=O)c2sccc2C)CC1	-1.9	-0.9	15.8	26.0*	-1.9	-9.9
